Measured values published in ChEMBL document CHEMBL4014310, “Selective IKur Inhibitors for the Potential Treatment of Atrial Fibrillation: Optimization of the Phenyl Quinazoline Series Leading to Clinical Candidate 5-[5-Phenyl-4-(pyridin-2-ylmethylamino)quinazolin-2-yl]pyridine-3-sulfonamide” (J Med Chem, 2017).
Activity calls are given as the source filed them. The calls are words filed in the database; no cut-off is given here.

Columns and labels:
[1] = target: Potassium voltage-gated channel subfamily A member 5 (Homo sapiens, UniProt P22460); experiment: Inhibition of recombinant human Kv1.5 expressed in mouse L929 cells by patch clamp assay; format: cell-based
In short: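 Whole-cell patch clamp of IKur current in mouse L-929 cells transfected with human KV1.5 and stably expressing the channel.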

[2] = Ratio of drug level in Sprague-Dawley rat brain to plasma at 3 mg/kg, iv administered as 10 mins infusion by LC-MS/MS analysis; format: ADME, organism-based; details: brain and plasma, read-out: BPR
[3] = Protein binding in human plasma; format: ADME, cell-free; details: read-out: PPB
[4] = Protein binding in rat plasma; format: ADME, cell-free; details: read-out: PPB
[5] = Inhibition of IKs (unknown origin); design: species or system Homo sapiens
[6] = Clearance in mouse at 2 mg/kg, iv or 5 mg/kg, po; format: ADME, organism-based; details: in vivo
In short: (§1)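 Single-dose PK study in mouse and rat (2 mg/kg iv, 5 mg/kg po), cynomolgus monkey (1 mg/kg iv and po) and dog (0.1 mg/kg iv, 1 mg/kg po). Dosing vehicle was 1:4:5 EtOH/propylene glycol/PEG400. Clearance, Vss, half-life, Cmax, Tmax, AUC (μM h) and oral %F were derived from plasma levels.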

[7] = Half life in mouse at 2 mg/kg, iv or 5 mg/kg, po; format: ADME, organism-based; details: in vivo; in short: as §1
[8] = Tmax in mouse at 2 mg/kg, iv or 5 mg/kg, po; format: ADME, organism-based; details: in vivo
In short: (§2)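 Single-dose PK in mouse and rat (2 mg/kg iv, 5 mg/kg po), cynomolgus monkey (1 mg/kg iv and po) and dog (0.1 mg/kg iv, 1 mg/kg po). Dosing vehicle was 1:4:5 EtOH/propylene glycol/PEG400. Parameters reported: clearance, Vss, half-life, Cmax, Tmax, AUC and oral bioavailability.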

[9] = Clearance in rat at 2 mg/kg, iv or 5 mg/kg, po; format: ADME, organism-based; details: in vivo; in short: as §1
[10] = Volume of distribution at steady state in rat at 2 mg/kg, iv or 5 mg/kg, po; format: ADME, organism-based; details: in vivo, read-out: Vdss; in short: as §2
[11] = Half life in rat at 2 mg/kg, iv or 5 mg/kg, po; format: ADME, organism-based; details: in vivo; in short: as §1
[12] = Cmax in rat at 2 mg/kg, iv or 5 mg/kg, po; format: ADME, organism-based; details: in vivo; in short: as §1
[13] = Tmax in rat at 2 mg/kg, iv or 5 mg/kg, po; format: ADME, organism-based; details: in vivo; in short: as §2
[14] = AUC in rat at 2 mg/kg, iv or 5 mg/kg, po; format: ADME, organism-based; details: in vivo; in short: as §1
[15] = Oral bioavailability in rat at 5 mg/kg using crystalline form; format: ADME, organism-based; details: in vivo
[16] = Volume of distribution at steady state in cynomolgus monkey at 1 mg/kg, iv or 1 mg/kg, po; format: ADME, organism-based, Macaca fascicularis; details: in vivo, read-out: Vdss; in short: as §2
[17] = Cmax in cynomolgus monkey at 1 mg/kg, iv or 1 mg/kg, po; format: ADME, organism-based, Macaca fascicularis; details: in vivo; in short: as §1
[18] = AUC in cynomolgus monkey at 1 mg/kg, iv or 1 mg/kg, po; format: ADME, organism-based, Macaca fascicularis; details: in vivo; in short: as §1
[19] = Oral bioavailability in cynomolgus monkey at 1 mg/kg; format: ADME, organism-based, Macaca fascicularis; details: in vivo; in short: as §1
[20] = Clearance in dog at 0.1 mg/kg, iv or 1 mg/kg, po; format: ADME, organism-based, Canis lupus familiaris; details: in vivo; in short: as §1
[21] = Volume of distribution at steady state in dog at 0.1 mg/kg, iv or 1 mg/kg, po; format: ADME, organism-based, Canis lupus familiaris; details: in vivo, read-out: Vdss; in short: as §2
[22] = Half life in dog at 0.1 mg/kg, iv or 1 mg/kg, po; format: ADME, organism-based, Canis lupus familiaris; details: in vivo; in short: as §1
[23] = Cmax in dog at 0.1 mg/kg, iv or 1 mg/kg, po; format: ADME, organism-based, Canis lupus familiaris; details: in vivo; in short: as §1
[24] = tested on: Oryctolagus cuniculus; experiment: Antiatrial fibrillation activity in methoxamine-sensitised rabbit assessed as increase in atrial effective refractory period at 1 mg/kg, iv administered as 30 mins infusion relative to control; format: functional
In short: (§3)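 Rabbit, iv dosing at 1 or 3 mg/kg. AERP was measured at 10, 20 and 30 min time points as % prolongation, and plasma compound concentration was measured at the same time points and correlated with the AERP change.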

[25] = Plasma concentration in methoxamine-sensitised rabbit at 1 mg/kg, iv administered as 20 mins infusion; format: ADME, organism-based, Oryctolagus cuniculus
[26] = Plasma concentration in methoxamine-sensitised rabbit at 1 mg/kg, iv administered as 30 mins infusion; format: ADME, organism-based, Oryctolagus cuniculus
[27] = tested on: Oryctolagus cuniculus; experiment: Antiatrial fibrillation activity in methoxamine-sensitised rabbit assessed as increase in atrial effective refractory period at 3 mg/kg, iv administered as 10 mins infusion relative to control; format: functional; in short: as §3
[28] = tested on: Oryctolagus cuniculus; experiment: Antiatrial fibrillation activity in methoxamine-sensitised rabbit assessed as increase in atrial effective refractory period at 3 mg/kg, iv administered as 20 mins infusion relative to control; format: functional; in short: as §3
[29] = tested on: Oryctolagus cuniculus; experiment: Antiatrial fibrillation activity in methoxamine-sensitised rabbit assessed as increase in atrial effective refractory period at 3 mg/kg, iv administered as 30 mins infusion relative to control; format: functional; in short: as §3
[30] = Plasma concentration in methoxamine-sensitised rabbit at 3 mg/kg, iv administered as 10 mins infusion; format: ADME, organism-based, Oryctolagus cuniculus
[31] = Plasma concentration in methoxamine-sensitised rabbit at 3 mg/kg, iv administered as 20 mins infusion; format: ADME, organism-based, Oryctolagus cuniculus
[32] = tested on: Oryctolagus cuniculus; experiment: Antiatrial fibrillation activity in methoxamine-sensitised rabbit assessed as plasma concentration required to show increase in atrial effective refractory period at 0.17 mg/kg, iv administered as 1 min infusion; format: functional, organism-based
In short: (§4)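 Rabbit, iv infusion of compound in DMF (0.17 mg/mL) with a 0.17 mg/kg maintenance dose. AERP was normalized to DMF vehicle, with time counted from the start of the maintenance infusion. Tissues were collected after 30 min. n = 3 rabbits; means ± standard error.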

[33] = tested on: Oryctolagus cuniculus; experiment: Antiatrial fibrillation activity in methoxamine-sensitised rabbit assessed as plasma concentration required to show 10% increase in atrial effective refractory period at 0.17 mg/kg, iv administered as 30 mins infusion; format: functional, organism-based; in short: as §4
[34] = tested on: Oryctolagus cuniculus; experiment: Antiatrial fibrillation activity in methoxamine-sensitised rabbit assessed as plasma concentration required to show increase in atrial effective refractory period at 0.17 mg/kg, iv measured 15 mins post infusion; format: functional, organism-based; in short: as §4
[35] = tested on: Oryctolagus cuniculus; experiment: Antiatrial fibrillation activity in methoxamine-sensitised rabbit assessed as plasma concentration required to show increase in atrial effective refractory period at 0.17 mg/kg, iv measured 30 mins post infusion; format: functional, organism-based; in short: as §4
[36] = tested on: Canis familiaris; experiment: Antiarrhythmic activity in mongrel dog heart failure model assessed as reduction in mean number of pacing-induced atrial fibrillation at 0.1 to 0.3 mg/kg, po; format: functional, organism-based; details: Canis lupus familiaris
In short: (§5)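 Simultaneous atrio-ventricular pacing dog model of atrial arrhythmia. Compound was given orally at 0.1 or 0.3 mg/kg in 10% EtOH/40% propylene glycol/50% PEG 400. AF inducibility was scored as mean number of AF inductions and total AF duration, with QTc monitored and plasma concentration measured. n = 7 control, 5 (0.1 mg/kg) and 6 (0.3 mg/kg) dogs.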

[37] = tested on: Canis familiaris; experiment: Antiarrhythmic activity in mongrel dog heart failure model assessed as reduction in pacing-induced total atrial fibrillation duration at 0.1 to 0.3 mg/kg, po; format: functional, organism-based; details: Canis lupus familiaris; in short: as §5
[38] = tested on: Salmonella typhimurium; experiment: Genotoxicity in Salmonella typhimurium by Ames test; format: toxicity; details: salmonella enterica subsp. enterica serovar typhimurium
[39] = tested on: Rhesus monkey; experiment: Drug absorption in monkey famotidine model at 10 mg/kg; format: ADME, organism-based, Macaca mulatta; details: in vivo

Chain of Potassium voltage-gated channel subfamily A member 5 (P22460 whole entry): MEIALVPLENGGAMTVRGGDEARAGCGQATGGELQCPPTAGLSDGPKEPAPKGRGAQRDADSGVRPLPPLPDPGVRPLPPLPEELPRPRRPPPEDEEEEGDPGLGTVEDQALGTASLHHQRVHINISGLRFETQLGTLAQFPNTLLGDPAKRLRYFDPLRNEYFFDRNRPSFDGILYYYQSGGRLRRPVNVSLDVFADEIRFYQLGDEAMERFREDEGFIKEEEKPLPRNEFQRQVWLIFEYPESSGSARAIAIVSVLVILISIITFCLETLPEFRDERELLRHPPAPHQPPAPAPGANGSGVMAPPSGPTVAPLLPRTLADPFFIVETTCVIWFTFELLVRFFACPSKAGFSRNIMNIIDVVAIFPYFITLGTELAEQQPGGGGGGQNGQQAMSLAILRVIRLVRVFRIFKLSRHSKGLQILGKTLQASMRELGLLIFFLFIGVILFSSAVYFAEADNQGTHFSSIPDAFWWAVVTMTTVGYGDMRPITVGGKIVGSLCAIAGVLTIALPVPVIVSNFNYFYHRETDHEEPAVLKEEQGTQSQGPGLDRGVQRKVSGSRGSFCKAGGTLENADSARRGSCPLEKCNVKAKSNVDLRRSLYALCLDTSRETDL

Q: For `NS(=O)(=O)c1cncc(-c2nc(NCc3ccccn3)c3c(-c4ccccc4)cccc3n2)c1` [BMS-919373], which IC50 [1] is on record?
A: 46 to 50 nM

Q: And the Kp at 10 min [2]?
A: 0.1

Q: And the fraction unbound [3]?
A: < 0.01

Q: And the fraction unbound [4]?
A: < 0.01

Q: What about the IC50 [5] of the same molecule?
A: > 10000 nM

Q: And the clearance [6]?
A: 10.6 mL/min/kg

Q: And the half-life [7]?
A: 2 h

Q: What about the Tmax [8] of the same molecule?
A: 0.5 h

Q: And the clearance [9]?
A: 3.3 mL/min/kg

Q: What about the Vd [10] of the same molecule?
A: 0.9 L/kg

Q: And the half-life [11]?
A: 3.2 h

Q: And the Cmax [12]?
A: 7900 nM

Q: And the Tmax [13]?
A: 2.6 h

Q: And the AUC [14]?
A: 49 µM·h

Q: And the bioavailability [15]?
A: 35%

Q: And the Vd [16]?
A: 1.2 L/kg

Q: And the Cmax [17]?
A: 900 nM

Q: What about the AUC [18] of the same molecule?
A: 11 µM·h

Q: And the bioavailability [19]?
A: 100%

Q: What about the clearance [20] of the same molecule?
A: 0.05 mL/min/kg

Q: And the Vd [21]?
A: 0.2 L/kg

Q: And the half-life [22]?
A: 51 h

Q: And the Cmax [23]?
A: 7800 nM

Q: And the Activity [24]?
A: 10.7%

Q: And the concentration at 20 min [25]?
A: 1100 nM

Q: And the concentration at 0.5 h [26]?
A: 1300 nM

Q: What about the Activity [27] of the same molecule?
A: 10.8%

Q: What about the Activity [28] of the same molecule?
A: 16.2%

Q: What about the Activity [29] of the same molecule?
A: 21.6 - 22%

Q: And the concentration at 10 min [30]?
A: 2300 nM

Q: And the concentration at 20 min [31]?
A: 3600 nM

Q: What about the Cp [32] of the same molecule?
A: 0.42 µM

Q: And the Cp [33]?
A: 0.15 µM

Q: And the Cp [34]?
A: 0.1 µM

Q: And the Cp [35]?
A: 0.09 µM

Q: What about the Activity [36] of the same molecule?
A: Active

Q: And the Activity [37]?
A: Active

Q: And the Activity [38]?
A: Non-Toxic

Q: And the Drug absorption [39]?
A: Active
